Hits are enriched below; roughly 2.4% of the tested compounds scored in any of these assays.
Neddyl block: cullin neddylation inhibition; inhibition, % at 25 µM; P61081+Q13564; AID 651699; 0.58% of 360,000 active; TR-FRET cullin neddylation, biochemical; in the data active = inhibition above about 36%
HNF4A DNA FP: change in binding of human HNF4 alpha to DNA | P41235 | activity change, % at 10 µM | HNF4a-FITC DNA binding, fluorescence polarization, 1 h | 0.3% of 360,000 active; in the data active = activity change above about 30%, passing the limit was not always enough
TPT1 inhibitor: inhibitors of Candida albicans tRNA 2'-phosphotransferase TPT1. recombinant caTPT1, FP RNA substrate dephosphorylation. inhibition, % at 5 µM. 0.81% of 300,000 active;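 active = inhibition above the mean of all tested compounds plus 3 SD, set per screening campaign, cut at about 24% in these data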;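 note: plate controls were DMSO alone for no effect and ferristatin control at 100 nM for full effect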
CSN inh: inhibitors of human CSN-mediated cullin deneddylation. Q92905. Purified CSN, SCF-Nedd8-OG deneddylation, fluorescence polarization. inhibition, % at 12.5 µM. 0.38% of 360,000 active. AID 651999;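 active = pattern-corrected inhibition above about 35%, with an unprinted fluorescence ratio check between 0.5 and 1.5, limit read from the data, passing the limit was not always enough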;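 note: 0% = enzyme with substrate and 100% = substrate without enzyme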
Target sequence (Q92905 whole entry, looked up, one chain of several): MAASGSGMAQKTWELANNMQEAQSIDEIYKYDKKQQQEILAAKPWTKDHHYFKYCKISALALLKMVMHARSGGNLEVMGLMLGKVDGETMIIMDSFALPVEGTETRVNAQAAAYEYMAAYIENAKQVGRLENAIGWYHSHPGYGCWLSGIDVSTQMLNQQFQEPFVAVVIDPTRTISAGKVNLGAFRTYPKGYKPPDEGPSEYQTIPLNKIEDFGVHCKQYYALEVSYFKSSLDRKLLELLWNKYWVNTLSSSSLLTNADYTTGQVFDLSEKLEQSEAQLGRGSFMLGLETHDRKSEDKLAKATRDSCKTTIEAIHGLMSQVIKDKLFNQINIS
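Assay system: purified human Csn5 enzyme expressed in HEK293T cells; measure: % inhibition; also added: SCFSkp2-Nedd8OG substrate at 10 nM final; technique: fluorescence polarization; times: reaction 90 min, room temperature; medium: Tris buffer pH 7.5, NaCl, DTT, Tween-20, trehalose, ovalbumin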
Rin1 Abl inh: human Rin1-Abl interaction inhibition. TR-FRET Rin1/Abl binding, biochemical. AID 588664. inhibition, % at 7.35 µM. 0.4% of 360,000 active; in the data active = inhibition above about 5%, passing the limit was not always enough
Rpn11 inh: blocks the human proteasome subunit Rpn11; human 26S proteasome, Ub4-pepOG fluorescence polarization; 20S core pre-blocked with epoxomicin; inhibition, % at 20 µM; 0.59% of 360,000 active;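 active = inhibition at 20 µM, scaled to each plate's controls, above about 33%, limit read from the data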
Neddyl inh conf: confirmation of human cullin neddylation inhibitors | shares compounds with Neddyl block | TR-FRET cullin neddylation biochemical assay | calls only at 25 µM | 13% of 1,800 active; in the data active = inhibition above about 40%;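 note: neddylation substrate is the cullin 1 ring ligase complex with SKP2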
Active calls of the source: *; i = inactive; / = not tested or not shown; + = active, no number.

SMILES | Neddyl block | HNF4A DNA FP | TPT1 inhibitor | CSN inh | Rin1 Abl inh | Rpn11 inh | Neddyl inh conf
Cc1ccc(-c2nnc(Nc3ccc(CC(N)=O)cc3)c3ccccc23)cc1 | 45* | 0 | 1 | 4 | -1 | -2 | i
CCc1nnc(NC(=O)CSc2nc(-c3ccccc3)cc(-c3ccc(OC)cc3)c2C#N)s1 | -11 | -6 | 5 | -6 | -3 | 1 | /
Cc1cc(F)ccc1S(=O)(=O)Nc1ccccc1C(=O)NC1CCN(Cc2ccccc2)CC1 | 47* | -4 | / | 0 | 0 | 0 | +
COc1ccc2oc(C(=O)NC3(C)CCS(=O)(=O)C3)c(C)c2c1 (stereo not drawn) | 58* | -2 | -2 | 3 | 4 | -1 | /
CC(=O)c1cccc(NC(=O)COc2cc(C)on2)c1 | -21 | 4 | / | 0 | 0 | -1 | /
COc1cccc(NC(=O)Cc2nnc(SCC(=O)NC3CCCCC3)n2C)c1 | 1 | -1 | 0 | 1 | 4 | 3 | /
O=C(c1cccn2c(=O)c3ccccc3nc12)N1CCN(Cc2ccc3c(c2)OCO3)CC1 | / | 10 | -1 | -1 | -3 | 0 | /
CC(C)c1ccc(CNC(=O)C2(C)CCCN2C)cc1 (stereo not drawn) | 9 | 4 | / | -1 | 2 | -1 | /
O=C(COc1ccccc1)Nc1nnc(-c2ccc(Cl)s2)o1 | 37* | 1 | -3 | 6 | -4 | 4 | i
COc1cccc(CN2CCC(Oc3ccc(C(=O)N4CCCCC4)cc3)CC2)c1 | -6 | -1 | -3 | 1 | 5 | 0 | /
COc1ccc(C(CNC(=O)c2nn(-c3ccccc3)c(=O)c3ccccc23)N2CCOCC2)cc1 (stereo not drawn) | -3 | 6 | / | 4 | -4 | -3 | /
COc1ccc(/C=C(\C#N)C(=O)OCC(=O)NCc2ccc(Cl)cc2)cc1 | / | / | 2 | / | / | / | /
Cc1ccc2oc(-c3ccco3)cc(=O)c2c1 | 45* | 2 | -1 | 4 | -7 | 2 | +
CCN1CCc2c(sc(NC(=O)Cc3ccccc3)c2C(N)=O)C1 | 1 | 4 | -1 | -4 | 4 | 0 | /
Cc1ccc(-c2nnc(SCC(=O)NC3CCCC3)n2C)cc1 | 0 | 0 | -1 | 0 | 2 | -2 | /
CC1(C)Cc2c(c(-c3ccco3)nc3sc4c(NCCN5CCOCC5)ncnc4c23)CO1 | 51* | 4 | 4 | 5 | -2 | 14 | i
Cc1c(Cl)cccc1NC(=S)N1CCN(Cc2ccc3c(c2)OCO3)CC1 | -1 | -4 | 0 | -8 | -1 | -2 | /
CCSC1=C(C#N)C2(CCCCC2)C2=C(CC(C)(C)CC2=O)N1 | 44* | 0 | 3 | -20 | -1 | 11 | i
CN1C=CC2=C(C#N)C(N)C(C#N)(C#N)C(c3ccccc3)C2C1 (stereo not drawn) | 43* | -26 | -40 | -22 | -4 | -51 | i
CC1(C)Cc2c(c(-c3ccco3)nc3sc4c(NCCCO)ncnc4c23)CO1 | / | 7 | -1 | 7 | -4 | 12 | /
O=c1cc(-c2ccco2)oc2ccccc12 | 40* | 2 | / | 9 | -2 | 2 | +
CCOC(=O)c1cnc(-n2cc(C)cn2)nc1NCc1ccc2c(c1)OCO2 | 8 | 48* | 1 | 11 | 1 | 3 | /
CCCC(=O)N1CCN(c2nc(CC(C)C)c3c(c2C#N)CCC3)CC1 | 38* | -1 | -1 | -2 | 3 | 2 | i
Cc1cnc(C(=O)OCC(=O)NCc2cccc(Cl)c2)cn1 | -20 | 4 | / | 6 | 0 | 2 | /
Cc1ccccc1-c1n[nH]c(=S)n1/N=C/C=C/c1ccco1 | 60* | 10 | 4 | 34 | 1 | -3 | /
CC(C)NCC(O)COCCOc1ccc(Cl)cc1 (stereo not drawn) | 76* | -2 | -1 | -1 | -1 | 5 | i
COc1ccc(OC)c(/C=N/Nc2cc(C)nc(N3CCOCC3)n2)c1 | 39* | 2 | 0 | 0 | -2 | 0 | i
Cc1nc2ccc(S(=O)(=O)N(C)CC(=O)Nc3ccccc3F)cc2s1 | 6 | 0 | -2 | 3 | 0 | -5 | /
Cn1c2ccc(F)cc2c2ncn(CCCN(CCO)CCO)c(=O)c21 | 38* | -3 | 4 | 3 | -8 | 1 | i
